Experimental data taken from ChEMBL document CHEMBL1140413, “Synthesis and in vitro evaluation of inhibitors of intestinal cholesterol absorption” (2005).

How the values were obtained:
[1] = species: Oryctolagus cuniculus; test: Percent inhibition against cholesterol absorption in brush border membrane vesicle using rabbit small intestine at concentration of 6 uM; format: functional
Summary of the method: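 Cholesterol uptake into brush border membrane vesicles prepared from rabbit whole small intestine, with membrane receptors left intact. Test compounds at a nominal 6 µM; read-out is % inhibition of cholesterol uptake. Average standard deviations ±3% inhibition.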

[2] = test system: Cricetinae gen. sp.; test: Effective dose required for reduction of liver cholesterol ester using 7-day cholesterol-fed hamster model; format: functional; conditions: 168 h

Structure (SMILES): O=C1[C@H](CCC(O)c2ccc(F)cc2)[C@@H](c2ccc(OS(=O)(=O)c3ccccc3)cc2)N1c1ccc(F)cc1 (stereo partly specified)
- inhibition [1]: 26%

Structure (SMILES): O=S(=O)(Oc1ccc([C@@H]2[C@@H](CCC(O)c3ccc(F)cc3)CN2c2ccc(F)cc2)cc1)c1ccccc1 (stereo partly specified)
- inhibition [1]: 19%

Structure (SMILES): Fc1ccc(N2C[C@H](CCCc3ccccc3)[C@H]2c2ccccc2)cc1 (racemic)
- inhibition [1]: 2%

Structure (SMILES): COC1OC(CS(=O)(=O)Oc2ccc([C@@H]3[C@@H](CCC(O)c4ccc(F)cc4)C(=O)N3c3ccc(F)cc3)cc2)C(O)C(O)C1O (stereo partly specified)
- inhibition [1]: 20%

Structure (SMILES): CS(=O)(=O)Oc1ccc([C@@H]2[C@@H](CCC(O)c3ccc(F)cc3)CN2c2ccc(F)cc2)cc1 (stereo partly specified)
- inhibition [1]: 22%

Structure (SMILES): O=C1[C@H](CC[C@H](O)c2ccc(F)cc2)[C@@H](c2ccc(O)cc2)N1c1ccc(F)cc1 [EZETIMIBE]
- inhibition [1]: 16%
- ED50 [2]: 0.04 mg/kg/day

Structure (SMILES): CC(C)(C)Oc1ccc([C@@H]2[C@@H](CCC(O)c3ccc(F)cc3)C(=O)N2c2ccc(F)cc2)cc1 (stereo partly specified)
- inhibition [1]: 10%

Structure (SMILES): COC1OC(CS(=O)(=O)Oc2ccc(C[C@@H](CCC(O)c3ccc(F)cc3)CNc3ccc(F)cc3)cc2)C(O)C(O)C1O (stereo partly specified)
- inhibition [1]: 3%

Structure (SMILES): O=C(O)[C@H]1O[C@@H](Oc2ccc([C@@H]3[C@@H](CCC(O)c4ccc(F)cc4)C(=O)N3c3ccc(F)cc3)cc2)[C@H](O)[C@H](O)[C@@H]1O (stereo partly specified)
- inhibition [1]: 19%

Structure (SMILES): COC1OC(CS(=O)(=O)Oc2ccc([C@@H]3[C@@H](CCC(O)c4ccc(F)cc4)CN3c3ccc(F)cc3)cc2)C(O)C(O)C1O (stereo partly specified)
- inhibition [1]: 27%

Structure (SMILES): COC1OC(CS(=O)(=O)Oc2ccc([C@@H]3[C@@H](CCCc4ccc(F)cc4)CN3c3ccc(F)cc3)cc2)C(O)C(O)C1O (stereo partly specified)
- inhibition [1]: 4%

Structure (SMILES): COc1ccc([C@@H]2[C@@H](CCCc3ccccc3)C(=O)N2c2ccc(OC)cc2)cc1 [SCH-48461]
- ED50 [2]: 2.2 mg/kg/day

Structure (SMILES): O=C1[C@H](CC[C@H](O)c2ccc(F)cc2)[C@@H](c2ccc(OS(=O)(=O)C[C@@H]3O[C@H](CO)[C@@H](O[C@@H]4O[C@H](CO)[C@@H](O)[C@@H](O)[C@H]4O)[C@@H](O)[C@H]3O)cc2)N1c1ccc(F)cc1
- inhibition [1]: 41%

Structure (SMILES): O=C1[C@H](CC[C@H](O)c2ccc(F)cc2)[C@@H](c2ccc(O[C@@H]3O[C@H](CO)[C@@H](O)[C@@H](O)[C@H]3O)cc2)N1c1ccc(F)cc1
- inhibition [1]: 14%

Structure (SMILES): O=C1[C@H](CCCc2ccc(F)cc2)[C@@H](c2ccc(OS(=O)(=O)C[C@@H]3O[C@H](CO)[C@@H](O[C@@H]4O[C@H](CO)[C@@H](O)[C@@H](O)[C@H]4O)[C@@H](O)[C@H]3O)cc2)N1c1ccc(F)cc1
- inhibition [1]: 10%

Structure (SMILES): O=C1[C@H](CCC(O)c2ccc(F)cc2)[C@@H](c2ccc(O[C@@H]3O[C@H](CO)[C@@H](O[C@@H]4O[C@H](CO)[C@@H](O)[C@@H](O)[C@H]4O)[C@@H](O)[C@H]3O)cc2)N1c1ccc(F)cc1 (stereo partly specified)
- inhibition [1]: 27%

Structure (SMILES): O=C1[C@H](CCCc2ccccc2)[C@@H](c2ccccc2)N1c1ccc(F)cc1 (racemic)
- inhibition [1]: 2%

Structure (SMILES): O=C1[C@H](CCCc2ccc(F)cc2)[C@@H](c2ccc(O[C@@H]3O[C@H](CO)[C@@H](O[C@@H]4O[C@H](CO)[C@@H](O)[C@@H](O)[C@H]4O)[C@@H](O)[C@H]3O)cc2)N1c1ccc(F)cc1
- inhibition [1]: 3%

Structure (SMILES): O=S(=O)(CC1OC(CO)C(O)C(O)C1O)Oc1ccc([C@@H]2[C@@H](CCC(O)c3ccc(F)cc3)CN2c2ccc(F)cc2)cc1 (stereo partly specified)
- inhibition [1]: 20%

Structure (SMILES): O=C1[C@H](CCC(O)c2ccc(F)cc2)[C@@H](c2ccc(OCC3OC(CO)C(O)C(O)C3O)cc2)N1c1ccc(F)cc1 (stereo partly specified)
- inhibition [1]: 15%

Structure (SMILES): O=C1[C@H](CCC(O)c2ccc(F)cc2)[C@@H](c2ccc(OS(=O)(=O)CC3OC(CO)C(O)C(O)C3O)cc2)N1c1ccc(F)cc1 (stereo partly specified)
- inhibition [1]: 15%

Structure (SMILES): CS(=O)(=O)Oc1ccc([C@@H]2[C@@H](CCC(O)c3ccc(F)cc3)C(=O)N2c2ccc(F)cc2)cc1 (stereo partly specified)
- inhibition [1]: 30%

Structure (SMILES): CS(=O)(=O)Oc1ccc(C[C@@H](CCC(O)c2ccc(F)cc2)CNc2ccc(F)cc2)cc1 (stereo partly specified)
- inhibition [1]: -2%

Structure (SMILES): CO[C@H]1O[C@@H](COc2ccc([C@@H]3[C@@H](CC[C@H](O)c4ccc(F)cc4)C(=O)N3c3ccc(F)cc3)cc2)[C@@H](O)[C@H](O)[C@@H]1O
- inhibition [1]: 13%

Structure (SMILES): O=C1[C@H](CC[C@H](O)c2ccc(F)cc2)[C@@H](c2ccc(OC[C@@H]3O[C@H](CO)[C@@H](O[C@@H]4O[C@H](CO)[C@@H](O)[C@@H](O)[C@H]4O)[C@@H](O)[C@H]3O)cc2)N1c1ccc(F)cc1
- inhibition [1]: 28%
